Reference: ChEMBL document CHEMBL1649336, “Isolation and characterization of minor analogues of silvestrol and other constituents from a large-scale re-collection of Aglaia foveolata” (J Nat Prod, 2010)

How the values were obtained:
[1] = system: HT-29; test: Cytotoxicity against human HT-29 cells after 3 days by sulforhodamine B assay; format: functional; settings: HT-29, 72 h, read-out: ED50 (the source's name)
Procedure, shortened: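 HT-29 (ATCC) cells grown in MEME with 10% FBS and antibiotics at 37 °C, 5% CO2, used one day after a medium change at 60–70% confluence. 9500 cells/well exposed in triplicate to serial dilutions (10% DMSO vehicle, also the control) for 3 days. Cells fixed with cold TCA, stained with 0.4% SRB, dye solubilized in 10 mM Tris (pH 10), A515 read. ED50 by nonlinear regression.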

[2] = target: Transcription factor p65 (Homo sapiens, UniProt Q04206); test: Inhibition of NF-kappaB p65 isolated from nuclear extract of human HeLa cells assessed as blockade of binding to biotinylated consesus sequence by chemiluminescence assay; format: cell-free
Transcription factor p65, sequence (Q04206 whole entry): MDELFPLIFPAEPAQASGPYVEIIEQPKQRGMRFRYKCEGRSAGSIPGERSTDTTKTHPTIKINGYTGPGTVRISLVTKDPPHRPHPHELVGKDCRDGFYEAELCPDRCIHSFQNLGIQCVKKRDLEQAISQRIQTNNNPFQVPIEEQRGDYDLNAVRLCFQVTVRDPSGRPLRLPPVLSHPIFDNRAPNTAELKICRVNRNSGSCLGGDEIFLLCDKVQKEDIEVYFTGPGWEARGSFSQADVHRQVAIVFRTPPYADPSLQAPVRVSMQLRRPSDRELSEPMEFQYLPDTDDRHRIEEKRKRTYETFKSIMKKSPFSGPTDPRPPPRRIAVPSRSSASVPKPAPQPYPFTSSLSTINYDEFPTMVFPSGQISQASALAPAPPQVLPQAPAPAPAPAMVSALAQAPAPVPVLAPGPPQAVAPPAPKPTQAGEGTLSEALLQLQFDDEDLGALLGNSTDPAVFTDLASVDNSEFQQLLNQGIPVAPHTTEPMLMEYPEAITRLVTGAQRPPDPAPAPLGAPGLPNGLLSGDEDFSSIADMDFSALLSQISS

## COC(=O)[C@H]1[C@@H](O)[C@@]2(O)c3c(OC)cc(O[C@@H]4O[C@@H]([C@H](O)CO)CO[C@@H]4OC)cc3O[C@@]2(c2ccc(OC)cc2)[C@@H]1c1ccccc1
[1]
  EC50: 2290 nM

## COC(=O)[C@H]1[C@@H](O)[C@@]2(O)c3c(OC)cc(O[C@@H]4O[C@@H]([C@H](O)CO)CO[C@H]4OC)cc3O[C@@]2(c2ccc(OC)cc2)[C@@H]1c1ccccc1 [SILVESTROL]
[1]
  EC50: 0.7 nM
[2]
  IC50: > 20000 nM

## CC(=O)O[C@H]1C(=O)[C@@]2(C)[C@H]([C@H](OC(=O)c3ccccc3)[C@]3(O)C[C@H](OC(=O)[C@H](O)[C@@H](NC(=O)c4ccccc4)c4ccccc4)C(C)=C1C3(C)C)[C@]1(OC(C)=O)CO[C@@H]1C[C@@H]2O [PACLITAXEL]
[1]
  EC50: 0.6 nM

## CC(C)(O)[C@@H]1CC[C@](C)([C@H]2CC[C@]3(C)[C@@H]2CC[C@@H]2[C@@]4(C)CCC(=O)OC(C)(C)[C@@H]4CC[C@]23C)O1
[1]
  EC50: > 10000 nM
[2]
  IC50: > 20000 nM

## CC[C@@]1(O)C(=O)OCc2c1cc1n(c2=O)Cc2cc3ccccc3nc2-1 [CAMPTOTHECIN]
[1]
  EC50: 60 nM

## COC(=O)[C@H]1[C@@H](O)[C@@]2(O)c3c(OC)cc(O[C@@H]4O[C@@H]([C@@H](O)CO)CO[C@@H]4OC)cc3O[C@@]2(c2ccc(OC)cc2)[C@@H]1c1ccccc1
[1]
  EC50: 1070 nM

## CC(C)(O)[C@@H]1CC[C@@](C)([C@H]2CC[C@]3(C)[C@@H]2CC[C@@H]2[C@@]4(C)CCC(=O)OC(C)(C)[C@@H]4CC[C@]23C)O1
[1]
  EC50: > 10000 nM
[2]
  IC50: > 20000 nM

## CC(C)C1=CC2=C(CO)C(=O)C[C@@H](O)[C@]2(C)CC1
[1]
  EC50: > 10000 nM
[2]
  IC50: > 20000 nM

## CC(C)(O)[C@@H]1CC[C@@]2(O)CC[C@]3(C)[C@H](CC[C@@H]4[C@@]5(C)CCC(=O)C(C)(C)[C@H]5CC[C@]43C)[C@H]2O1
[1]
  EC50: > 10000 nM
[2]
  IC50: > 20000 nM

## COC(=O)[C@H]1[C@@H](O)[C@@]2(O)c3c(OC)cc(O[C@@H]4O[C@@H]([C@@H](O)CO)CO[C@H]4OC)cc3O[C@@]2(c2ccc(OC)cc2)[C@@H]1c1ccccc1 [2'-EPISILVESTROL]
[1]
  EC50: 1 nM
